{"source": "ChEMBL document CHEMBL5143722", "about": "“Antimicrobial Peptides against Multidrug-Resistant Pseudomonas aeruginosa Biofilm from Cystic Fibrosis Patients” (J Med Chem, 2022)", "key": {"Pseudomonas aeruginosa [1]": {"test_system": "Pseudomonas aeruginosa", "assay": "Antibiofilm activity against Pseudomonas aeruginosa clinical isolate 82 in artificial sputum medium at 100 uM incubated for 24 hrs by resazurin staining based microtiter plate method", "format": "functional, organism-based", "procedure,_shortened": "(§1)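 Washed overnight culture set to OD ~0.05 in BM2, diluted 1:100 into artificial sputum medium (pH 6.9) in 24-well plates. Grown 3 days aerobically at 37 °C with agitation. Peptides (12.5–100 μM) added for 24 h with agitation. Biofilm disrupted by cellulase for 1 h at 37 °C. Resazurin 0.02% for 1–2 h, fluorescence ex 530/em 590 nm; viability as % of untreated wells.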"}, "Pseudomonas aeruginosa [2]": {"test_system": "Pseudomonas aeruginosa", "assay": "Antibiofilm activity against Pseudomonas aeruginosa clinical isolate 995 assessed as inhibition of biofilm formation at 1.56 uM incubated for 24 hrs by crystal violet staining based microtiter plate method", "format": "functional, organism-based", "procedure,_shortened": "(§2)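 Washed overnight cultures in BM2 medium at 1 × 10^6 CFU/mL with 2-fold serial peptide dilutions in a U-bottom 96-well plate. Incubated 24 h at 37 °C without agitation. Unattached cells washed off, then 0.1% crystal violet stain read at 590 nm. No-bacteria blanks. Biomass expressed as % of untreated biofilm. At least three biological repeats.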"}, "Pseudomonas aeruginosa [3]": {"test_system": "Pseudomonas aeruginosa", "assay": "Antibiofilm activity against Pseudomonas aeruginosa clinical isolate 52 assessed as inhibition of biofilm formation at 1.56 uM incubated for 24 hrs by crystal violet staining based microtiter plate method", "format": "functional, organism-based", "procedure,_shortened": "as §2"}, "Pseudomonas aeruginosa [4]": {"test_system": "Pseudomonas aeruginosa", "assay": "Antibiofilm activity against Pseudomonas aeruginosa clinical isolate 53 assessed as inhibition of biofilm formation at 1.56 uM incubated for 24 hrs by crystal violet staining based microtiter plate method", "format": "functional, organism-based", "procedure,_shortened": "as §2"}, "Pseudomonas aeruginosa [5]": {"test_system": "Pseudomonas aeruginosa", "assay": "Antibiofilm activity against Pseudomonas aeruginosa clinical isolate 24 in artificial sputum medium at 100 uM incubated for 24 hrs by resazurin staining based microtiter plate method", "format": "functional, organism-based", "procedure,_shortened": "as §1"}, "Pseudomonas aeruginosa [6]": {"test_system": "Pseudomonas aeruginosa", "assay": "Induction of biofilm degradation of Pseudomonas aeruginosa clinical isolate 59 at 12.5 uM incubated for 1 hr by crystal violet staining analysis"}, "Pseudomonas aeruginosa [7]": {"test_system": "Pseudomonas aeruginosa", "assay": "Antibiofilm activity against Pseudomonas aeruginosa clinical isolate 99 assessed as inhibition of biofilm formation at 1.56 uM incubated for 24 hrs by crystal violet staining based microtiter plate method", "format": "functional, organism-based", "procedure,_shortened": "as §2"}, "Pseudomonas aeruginosa [8]": {"test_system": "Pseudomonas aeruginosa", "assay": "Antibiofilm activity against Pseudomonas aeruginosa clinical isolate 72 assessed as inhibition of biofilm formation at 1.56 uM incubated for 24 hrs by crystal violet staining based microtiter plate method", "format": "functional, organism-based", "procedure,_shortened": "as §2"}, "Pseudomonas aeruginosa [9]": {"test_system": "Pseudomonas aeruginosa", "assay": "Antibiofilm activity against Pseudomonas aeruginosa clinical isolate 46 assessed as inhibition of biofilm formation at 1.56 uM incubated for 24 hrs by crystal violet staining based microtiter plate method", "format": "functional, organism-based", "procedure,_shortened": "as §2"}, "Pseudomonas aeruginosa [10]": {"test_system": "Pseudomonas aeruginosa", "assay": "Antibiofilm activity against Pseudomonas aeruginosa PAO1 in artificial sputum medium at 100 uM incubated for 24 hrs by resazurin staining based microtiter plate method", "format": "functional, organism-based", "procedure,_shortened": "as §1"}, "Pseudomonas aeruginosa [11]": {"test_system": "Pseudomonas aeruginosa", "assay": "Antibiofilm activity against Pseudomonas aeruginosa clinical isolate 82 in artificial sputum medium at 50 uM incubated for 24 hrs by resazurin staining based microtiter plate method", "format": "functional, organism-based", "procedure,_shortened": "as §1"}, "Pseudomonas aeruginosa [12]": {"test_system": "Pseudomonas aeruginosa", "assay": "Bactericidal activity against Pseudomonas aeruginosa clinical isolate 46 derived from cystic fibrosis patient sputum assessed as killing rate at 10 uM measured after 1 hr by time-kill assay relative to control", "format": "functional", "procedure,_shortened": "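Pooled CF patient sputum diluted 10-fold in 10 mM phosphate buffer (pH 7.0), centrifuged and 0.22 μm filtered. Bacteria at 10^6 CFU/mL in 10% sputum supernatant with 10 μM peptide for 1 h at 37 °C. Diluted and plated on LB agar; colonies counted against untreated plates.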"}, "Pseudomonas aeruginosa [13]": {"test_system": "Pseudomonas aeruginosa", "assay": "Antibiofilm activity against Pseudomonas aeruginosa clinical isolate 24 assessed as inhibition of biofilm formation at 1.56 uM incubated for 24 hrs by crystal violet staining based microtiter plate method", "format": "functional, organism-based", "procedure,_shortened": "as §2"}, "Pseudomonas aeruginosa [14]": {"test_system": "Pseudomonas aeruginosa", "assay": "Antibiofilm activity against Pseudomonas aeruginosa clinical isolate 24 in artificial sputum medium at 25 uM incubated for 24 hrs by resazurin staining based microtiter plate method relative to control", "format": "functional", "procedure,_shortened": "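Overnight cultures were washed, resuspended in BM2 to OD ~0.05, and diluted 1:100 into artificial sputum medium (pH 6.9). Biofilms grew 3 days at 37 °C with aerobic agitation in 24-well plates. Peptides (12.5–100 μM) were then added for 24 h with agitation. Biofilm was disrupted with cellulase for 1 h at 37 °C. Resazurin (0.02%) was added for 1–2 h, fluorescence read at ex 530/em 590 nm, and viability expressed as % of untreated wells.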"}, "Pseudomonas aeruginosa [15]": {"test_system": "Pseudomonas aeruginosa", "assay": "Antibiofilm activity against Pseudomonas aeruginosa clinical isolate 24 in artificial sputum medium at 50 uM incubated for 24 hrs by resazurin staining based microtiter plate method", "format": "functional, organism-based", "procedure,_shortened": "as §1"}, "Pseudomonas aeruginosa [16]": {"test_system": "Pseudomonas aeruginosa", "assay": "Induction of biofilm degradation of Pseudomonas aeruginosa clinical isolate 59 at 50 uM incubated for 1 hr by crystal violet staining analysis"}, "Pseudomonas aeruginosa [17]": {"test_system": "Pseudomonas aeruginosa", "assay": "Induction of biofilm degradation of Pseudomonas aeruginosa clinical isolate 71 at sub MIC concentration incubated for 1 hr by crystal violet staining analysis", "format": "functional", "procedure,_shortened": "(§3)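 Bacteria at 1 × 10^6 CFU/mL in BM2 grown static at 37 °C for 24 h to form biofilm. Wells rinsed of unattached cells, then exposed for 1 h to serial peptide dilutions (1.56–50 μM). Washed, stained with 0.1% crystal violet, A590 read. Biomass given as % of untreated biofilm; no-bacteria wells as blanks. At least three biological repeats.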"}, "Pseudomonas aeruginosa [18]": {"test_system": "Pseudomonas aeruginosa", "assay": "Induction of biofilm degradation of Pseudomonas aeruginosa clinical isolate 99 at sub MIC concentration incubated for 1 hr by crystal violet staining analysis", "format": "functional", "procedure,_shortened": "as §3"}, "Pseudomonas aeruginosa [19]": {"test_system": "Pseudomonas aeruginosa", "assay": "Induction of biofilm degradation of Pseudomonas aeruginosa clinical isolate 52 at sub MIC concentration incubated for 1 hr by crystal violet staining analysis", "format": "functional", "procedure,_shortened": "as §3"}, "Pseudomonas aeruginosa [20]": {"test_system": "Pseudomonas aeruginosa", "assay": "Induction of biofilm degradation of Pseudomonas aeruginosa clinical isolate 995 at sub MIC concentration incubated for 1 hr by crystal violet staining analysis", "format": "functional", "procedure,_shortened": "as §3"}, "Pseudomonas aeruginosa [21]": {"test_system": "Pseudomonas aeruginosa", "assay": "Induction of biofilm degradation of Pseudomonas aeruginosa clinical isolate 238 at sub MIC concentration incubated for 1 hr by crystal violet staining analysis", "format": "functional", "procedure,_shortened": "as §3"}, "Pseudomonas aeruginosa [22]": {"test_system": "Pseudomonas aeruginosa", "assay": "Induction of biofilm degradation of Pseudomonas aeruginosa clinical isolate 72 at sub MIC concentration incubated for 1 hr by crystal violet staining analysis", "format": "functional", "procedure,_shortened": "as §3"}, "Pseudomonas aeruginosa [23]": {"test_system": "Pseudomonas aeruginosa", "assay": "Induction of biofilm degradation of Pseudomonas aeruginosa clinical isolate 172 at sub MIC concentration incubated for 1 hr by crystal violet staining analysis", "format": "functional", "procedure,_shortened": "as §3"}, "Pseudomonas aeruginosa [24]": {"test_system": "Pseudomonas aeruginosa", "assay": "Induction of biofilm degradation of Pseudomonas aeruginosa clinical isolate 59 at sub MIC concentration incubated for 1 hr by crystal violet staining analysis", "format": "functional", "procedure,_shortened": "as §3"}, "Pseudomonas aeruginosa [25]": {"test_system": "Pseudomonas aeruginosa", "assay": "Antibiofilm activity against Pseudomonas aeruginosa clinical isolate 59 assessed as inhibition of biofilm formation at MIC incubated for 24 hrs by crystal violet staining based microtiter plate method", "format": "functional", "procedure,_shortened": "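In BM2, bacteria at 1 × 10^6 CFU/mL were incubated with 2-fold serial peptide dilutions for 24 h at 37 °C without agitation. Unattached cells were washed off, and the remaining biofilm was stained with 0.1% crystal violet and read at OD590. Blanks had no bacteria. Biomass is given as % of untreated biofilm; at least three biological repeats.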"}, "[26]": {"assay": "Drug degradation in cystic fibrosis patient derived sputum assessed as remaining activity at 100 uM measured after 30 mins by RP-HPLC analysis", "format": "ADME, tissue-based", "settings": "human, read-out: Drug degradation", "procedure,_shortened": "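Pooled CF patient sputum diluted 10-fold in Ca/Mg-free DPBS, centrifuged at 1000 rpm for 10 min. Peptide added to the supernatant at 100 μM final and held at 37 °C. Stopped with 10% HCl. Residual peptide measured by RP-HPLC on C18 with a 20–60% ACN gradient (0.1% TFA) over 50 min, as % of the unincubated mixture.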"}}, "note": "The source made the active and inactive calls. The calls are words filed in the database; no cut-off is given here.", "data": [{"smiles": "CC(C)C[C@H](NC(=O)[C@H](CC(C)C)NC(=O)[C@H](CCCCN)NC(=O)[C@H](CC(C)C)NC(=O)[C@H](CC(C)C)NC(=O)[C@H](CCCCN)NC(=O)[C@H](CCCCN)NC(=O)[C@H](CC(C)C)NC(=O)[C@H](CC(C)C)NC(=O)[C@H](CCCCN)NC(=O)[C@H](CCCCN)NC(=O)[C@H](CC(C)C)NC(=O)[C@H](CC(C)C)NC(=O)[C@H](CCCCN)NC(=O)[C@@H](N)CC(C)C)C(N)=O", "values": [{"measurement": "Activity", "setting": "Pseudomonas aeruginosa [1]", "value": "Active"}, {"measurement": "inhibition", "setting": "Pseudomonas aeruginosa [2]", "value": "Active"}, {"measurement": "inhibition", "setting": "Pseudomonas aeruginosa [3]", "value": "Active"}, {"measurement": "inhibition", "setting": "Pseudomonas aeruginosa [4]", "value": "Active"}, {"measurement": "Activity", "setting": "Pseudomonas aeruginosa [5]", "value": "Active"}, {"measurement": "Activity", "setting": "Pseudomonas aeruginosa [6]", "value": "Active"}, {"measurement": "inhibition", "setting": "Pseudomonas aeruginosa [7]", "value": "Active"}, {"measurement": "inhibition", "setting": "Pseudomonas aeruginosa [8]", "value": "Active"}, {"measurement": "inhibition", "setting": "Pseudomonas aeruginosa [9]", "value": "Active"}, {"measurement": "Activity", "setting": "Pseudomonas aeruginosa [10]", "value": "Active"}, {"measurement": "Activity", "setting": "Pseudomonas aeruginosa [11]", "value": "Active"}, {"measurement": "Activity", "setting": "Pseudomonas aeruginosa [12]", "value": ">97.91", "unit": "%"}, {"measurement": "inhibition", "setting": "Pseudomonas aeruginosa [13]", "value": "Active"}, {"measurement": "Activity", "setting": "Pseudomonas aeruginosa [14]", "value": 41.24, "unit": "%"}, {"measurement": "Activity", "setting": "Pseudomonas aeruginosa [15]", "value": "Active"}]}, {"smiles": "CC(C)C[C@H](NC(=O)[C@H](CC(C)C)NC(=O)[C@H](CC(C)C)NC(=O)[C@H](CC(C)C)NC(=O)[C@H](CC(C)C)NC(=O)[C@H](CC(C)C)NC(=O)[C@H](CC(C)C)NC(=O)[C@H](CC(C)C)NC(=O)[C@H](CC(C)C)NC(=O)[C@H](CCCCN)NC(=O)[C@H](CCCCN)NC(=O)[C@@H](N)CCCCN)C(=O)N[C@@H](CCCCN)C(=O)N[C@@H](CCCCN)C(=O)N[C@@H](CCCCN)C(N)=O", "values": [{"measurement": "Activity", "setting": "Pseudomonas aeruginosa [16]", "value": 40, "unit": "%"}, {"measurement": "Activity", "setting": "Pseudomonas aeruginosa [17]", "value": "Active"}, {"measurement": "Activity", "setting": "Pseudomonas aeruginosa [18]", "value": "Active"}, {"measurement": "Activity", "setting": "Pseudomonas aeruginosa [19]", "value": "Active"}, {"measurement": "Activity", "setting": "Pseudomonas aeruginosa [20]", "value": "Active"}, {"measurement": "Activity", "setting": "Pseudomonas aeruginosa [21]", "value": "Active"}, {"measurement": "Activity", "setting": "Pseudomonas aeruginosa [22]", "value": "Active"}, {"measurement": "Activity", "setting": "Pseudomonas aeruginosa [23]", "value": "Active"}, {"measurement": "Activity", "setting": "Pseudomonas aeruginosa [24]", "value": "Active"}]}, {"smiles": "CC[C@H](C)[C@H](NC(=O)[C@H](CCCCN)NC(=O)[C@H](CCC(=O)O)NC(=O)[C@H](CCCCN)NC(=O)[C@H](CO)NC(=O)[C@H](CCCCN)NC(=O)[C@H](CCCNC(=N)N)NC(=O)[C@H](Cc1ccccc1)NC(=O)[C@H](Cc1ccccc1)NC(=O)[C@H](CC(=O)O)NC(=O)CNC(=O)[C@H](CC(C)C)NC(=O)[C@@H](N)CC(C)C)C(=O)NCC(=O)N[C@@H](CCCCN)C(=O)N[C@@H](CCC(=O)O)C(=O)N[C@@H](Cc1ccccc1)C(=O)N[C@@H](CCCCN)C(=O)N[C@@H](CCCNC(=N)N)C(=O)N[C@H](C(=O)N[C@H](C(=O)N[C@@H](CCC(N)=O)C(=O)N[C@@H](CCCNC(=N)N)C(=O)N[C@H](C(=O)N[C@@H](CCCCN)C(=O)N[C@@H](CC(=O)O)C(=O)N[C@@H](Cc1ccccc1)C(=O)N[C@@H](CC(C)C)C(=O)N[C@@H](CCCNC(=N)N)C(=O)N[C@@H](CC(N)=O)C(=O)N[C@@H](CC(C)C)C(=O)N[C@H](C(=O)N1CCC[C@H]1C(=O)N[C@@H](CCCNC(=N)N)C(=O)N[C@H](C(=O)N[C@@H](CCC(=O)O)C(=O)N[C@@H](CO)C(N)=O)[C@@H](C)O)C(C)C)[C@@H](C)CC)C(C)C)[C@@H](C)CC", "values": [{"measurement": "inhibition (INH)", "setting": "Pseudomonas aeruginosa [25]", "value": 30, "unit": "%"}, {"measurement": "metabolised at 0.5 h, 100 µM", "setting": "[26]", "value": 100, "unit": "%"}]}]}
